The text below walks through data of ChEMBL document CHEMBL1828615, “Synthesis of a series of 3,4-methanoarginines as side-chain conformationally restricted analogues of arginine” (Bioorg Med Chem, 2011).

Substrate in series [1]: N=C(N)NCCC[C@H](N)C(=O)O
The experiment in a line: (§1) Activity of mouse iNOS by Michaelis-Menten equation analysis. The procedure, abridged:
(§2)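 Murine iNOS kinetics used a hemoglobin capture assay at 30 °C, with no CaCl₂ or calmodulin. The mix held varied substrate concentrations, NADPH, 0.125 mg/mL ferrous hemoglobin-A₀ and H₄B in 100 mM HEPES (pH 7.5), and enzyme addition started it. Absorbance at 401 nm tracked NO-mediated hemoglobin oxidation. Km and kcat were obtained by nonlinear Michaelis–Menten regression of activity against substrate concentration.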

Substrate in series [2]: N=C(N)NC[C@H]1C[C@@H]1[C@H](N)C(=O)O
The description is as §1. The procedure, abridged:
as §2

Substrate in series [3]: N=C(N)NC[C@H]1C[C@H]1[C@H](N)C(=O)O
The series is described as §1. The procedure, abridged:
as §2

Substrate in series [4]: N=C(N)NCCC[C@H](N)C(=O)O
The experiment in a line: (§3) Ratio of Kcat to Km for mouse iNOS by Michaelis-Menten equation analysis. In a few lines:
as §2

Substrate in series [5]: N=C(N)NC[C@H]1C[C@@H]1[C@H](N)C(=O)O
The series is described as §3. The procedure, abridged: as §2

Substrate in series [6]: N=C(N)NC[C@H]1C[C@H]1[C@H](N)C(=O)O
Described as §3. The procedure, abridged: as §2

Substrate in series [7]: N=C(N)NCCC[C@H](N)C(=O)O
Nature of the series: (§4) Activity of bovine eNOS by Michaelis-Menten equation analysis. Conditions: Bos taurus. The procedure, abridged: (§5)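 Bovine eNOS run as a hemoglobin capture assay at 30 °C. The mix held varied substrate concentrations, 1.0 mM CaCl₂, 600 unit/mL calmodulin, NADPH, 0.125 mg/mL ferrous hemoglobin-A₀ and H₄B in 100 mM HEPES (pH 7.5). Enzyme addition started the reaction, and NO-driven hemoglobin oxidation was followed at 401 nm. Km and kcat came from a nonlinear Michaelis–Menten fit of activity versus substrate concentration.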

Substrate in series [8]: N=C(N)NC[C@H]1C[C@@H]1[C@H](N)C(=O)O
The series is described as §4. Conditions: Bos taurus. The procedure, abridged: as §5

Substrate in series [9]: N=C(N)NC[C@H]1C[C@H]1[C@H](N)C(=O)O
Described as §4. Conditions: Bos taurus. In a few lines: as §5

Substrate in series [10]: N=C(N)NCCC[C@H](N)C(=O)O
Nature of the series: (§6) Ratio of Kcat to Km for bovine eNOS by Michaelis-Menten equation analysis. To be noted: Bos taurus. The procedure, abridged:
as §5

Substrate in series [11]: N=C(N)NC[C@H]1C[C@@H]1[C@H](N)C(=O)O
Described as §6. To be noted: Bos taurus. The procedure, abridged: as §5

Substrate in series [12]: N=C(N)NC[C@H]1C[C@H]1[C@H](N)C(=O)O
The description is as §6. Conditions: Bos taurus. In a few lines: as §5

B1: Nitric oxide synthase, inducible (Mus musculus), P29477 (protein)
chain: MACPWKFLFKVKSYQSDLKEEKDINNNVKKTPCAVLSPTIQDDPKSHQNGSPQLLTGTAQNVPESLDKLHVTSTRPQYVRIKNWGSGEILHDTLHHKATSDFTCKSKSCLGSIMNPKSLTRGPRDKPTPLEELLPHAIEFINQYYGSFKEAKIEEHLARLEAVTKEIETTGTYQLTLDELIFATKMAWRNAPRCIGRIQWSNLQVFDARNCSTAQEMFQHICRHILYATNNGNIRSAITVFPQRSDGKHDFRLWNSQLIRYAGYQMPDGTIRGDAATLEFTQLCIDLGWKPRYGRFDVLPLVLQADGQDPEVFEIPPDLVLEVTMEHPKYEWFQELGLKWYALPAVANMLLEVGGLEFPACPFNGWYMGTEIGVRDFCDTQRYNILEEVGRRMGLETHTLASLWKDRAVTEINVAVLHSFQKQNVTIMDHHTASESFMKHMQNEYRARGGCPADWIWLVPPVSGSITPVFHQEMLNYVLSPFYYYQIEPWKTHIWQNEKLRPRRREIRFRVLVKVVFFASMLMRKVMASRVRATVLFATETGKSEALARDLATLFSYAFNTKVVCMDQYKASTLEEEQLLLVVTSTFGNGDCPSNGQTLKKSLFMLRELNHTFRYAVFGLGSSMYPQFCAFAHDIDQKLSHLGASQLAPTGEGDELSGQEDAFRSWAVQTFRAACETFDVRSKHHIQIPKRFTSNATWEPQQYRLIQSPEPLDLNRALSSIHAKNVFTMRLKSQQNLQSEKSSRTTLLVQLTFEGSRGPSYLPGEHLGIFPGNQTALVQGILERVVDCPTPHQTVCLEVLDESGSYWVKDKRLPPCSLSQALTYFLDITTPPTQLQLHKLARFATDETDRQRLEALCQPSEYNDWKFSNNPTFLEVLEEFPSLHVPAAFLLSQLPILKPRYYSISSSQDHTPSEVHLTVAVVTYRTRDGQGPLHHGVCSTWIRNLKPQDPVPCFVRSVSGFQLPEDPSQPCILIGPGTGIAPFRSFWQQRLHDSQHKGLKGGRMSLVFGCRHPEEDHLYQEEMQEMVRKRVLFQVHTGYSRLPGKPKVYVQDILQKQLANEVLSVLHGEQGHLYICGDVRMARDVATTLKKLVATKLNLSEEQVEDYFFQLKSQKRYHEDIFGAVFSYGAKKGSALEEPKATRL
Turning to B1, the Km (in general, the substrate concentration at which the rate is half of its maximum) was 9.5 µM in series [1], 20 µM in series [2] and 582 µM in [3]. In addition, the values for the kcat/Km in series [4], in series [5] and in [6] were 110000 M⁻¹ s⁻¹, 99000 M⁻¹ s⁻¹ and 3000 M⁻¹ s⁻¹, respectively.

B2: Nitric oxide synthase 3 (Bos taurus), P29473 (protein)
chain: MGNLKSVGQEPGPPCGLGLGLGLGLCGKQGPASPAPEPSRAPAPATPHAPDHSPAPNSPTLTRPPEGPKFPRVKNWELGSITYDTLCAQSQQDGPCTPRCCLGSLVLPRKLQTRPSPGPPPAEQLLSQARDFINQYYSSIKRSGSQAHEERLQEVEAEVASTGTYHLRESELVFGAKQAWRNAPRCVGRIQWGKLQVFDARDCSSAQEMFTYICNHIKYATNRGNLRSAITVFPQRAPGRGDFRIWNSQLVRYAGYRQQDGSVRGDPANVEITELCIQHGWTPGNGRFDVLPLLLQAPDEAPELFVLPPELVLEVPLEHPTLEWFAALGLRWYALPAVSNMLLEIGGLEFSAAPFSGWYMSTEIGTRNLCDPHRYNILEDVAVCMDLDTRTTSSLWKDKAAVEINLAVLHSFQLAKVTIVDHHAATVSFMKHLDNEQKARGGCPADWAWIVPPISGSLTPVFHQEMVNYILSPAFRYQPDPWKGSATKGAGITRKKTFKEVANAVKISASLMGTLMAKRVKATILYASETGRAQSYAQQLGRLFRKAFDPRVLCMDEYDVVSLEHEALVLVVTSTFGNGDPPENGESFAAALMEMSGPYNSSPRPEQHKSYKIRFNSVSCSDPLVSSWRRKRKESSNTDSAGALGTLRFCVFGLGSRAYPHFCAFARAVDTRLEELGGERLLQLGQGDELCGQEEAFRGWAKAAFQASCETFCVGEEAKAAAQDIFSPKRSWKRQRYRLSTQAEGLQLLPGLIHVHRRKMFQATVLSVENLQSSKSTRATILVRLDTAGQEGLQYQPGDHIGICPPNRPGLVEALLSRVEDPPPPTESVAVEQLEKGSPGGPPPSWVRDPRLPPCTLRQALTFFLDITSPPSPRLLRLLSTLAEEPSEQQELETLSQDPRRYEEWKWFRCPTLLEVLEQFPSVALPAPLLLTQLPLLQPRYYSVSSAPNAHPGEVHLTVAVLAYRTQDGLGPLHYGVCSTWLSQLKTGDPVPCFIRGAPSFRLPPDPYVPCILVGPGTGIAPFRGFWQERLHDIESKGLQPAPMTLVFGCRCSQLDHLYRDEVQDAQERGVFGRVLTAFSREPDSPKTYVQDILRTELAAEVHRVLCLERGHMFVCGDVTMATSVLQTVQRILATEGDMELDEAGDVIGVLRDQQRYHEDIFGLTLRTQEVTSRIRTQSFSLQERHLRGAVPWAFDPPGPDTPGP
With B2, the Km in [7] amounted to 1.1 µM; in series [8], 3.6 µM; in series [9], 163 µM. Also, the specificity constant (kcat/Km) (commonly the second-order rate constant that governs catalysis at low substrate concentration) in series [10] was determined as 73000 M⁻¹ s⁻¹; in series [11] it was 42000 M⁻¹ s⁻¹; in [12] it was 920 M⁻¹ s⁻¹.
